{"source": "paper PMC7867784", "about": "(Translational Lung Cancer Research, 2021)", "test_system": "Japanese patients with RET-rearranged NSCLC", "experiment": "ALL-RET phase 1/2 trial: safety", "format": "in vivo, human", "outline": "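Adverse events were graded by NCI CTCAE v4.0, with causal relation to treatment recorded separately. Dose finding used a 3+3 de-escalation design with 3–6 patients per cohort. DLT was evaluated over the first 21-day cycle and defined as grade ≥4 thrombopenia, grade ≥3 febrile neutropenia, grade ≥4 neutropenia lasting ≥4 days, or grade ≥3 non-hematologic toxicity, with specified exceptions. Follow-up ran until January 2019.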"}
{"smiles": "CCc1cc2c(cc1N1CCC(N3CCOCC3)CC1)C(C)(C)c1[nH]c3cc(C#N)ccc3c1C2=O", "note": "[alectinib]", "values": [{"measurement": "grade 4 AEs", "setting": "450 mg BID", "result": "no grade 4 AEs were observed"}, {"measurement": "Aspartate aminotransferase increase, any grade, number (total)", "setting": "450 mg BID (N=28)", "result": 9}, {"measurement": "Aspartate aminotransferase increase, any grade, number [causally related]", "setting": "450 mg BID (N=28)", "result": 7}, {"measurement": "Aspartate aminotransferase increase, any grade, percent (total)", "setting": "450 mg BID (N=28)", "result": 32.1, "unit": "%"}, {"measurement": "Aspartate aminotransferase increase, any grade, percent [causally related]", "setting": "450 mg BID (N=28)", "result": 25.0, "unit": "%"}, {"measurement": "Aspartate aminotransferase increase, grade 1–2, number (total)", "setting": "450 mg BID (N=28)", "result": 9}, {"measurement": "Aspartate aminotransferase increase, grade 1–2, number [causally related]", "setting": "450 mg BID (N=28)", "result": 7}, {"measurement": "Aspartate aminotransferase increase, grade 3, number", "setting": "450 mg BID (N=28)", "result": 0}, {"measurement": "Aspartate aminotransferase increase, grade 4, number", "setting": "450 mg BID (N=28)", "result": 0}, {"measurement": "Bilirubin increase, any grade, number (total)", "setting": "450 mg BID (N=28)", "result": "6 [6]"}, {"measurement": "Bilirubin increase, any grade, number [causally related]", "setting": "450 mg BID (N=28)", "result": "6 [6]"}, {"measurement": "Bilirubin increase, any grade, percent", "setting": "450 mg BID (N=28)", "result": 21.4, "unit": "%"}, {"measurement": "Bilirubin increase, grade 1–2, number (total)", "setting": "450 mg BID (N=28)", "result": "5 [5]"}, {"measurement": "Bilirubin increase, grade 1–2, number [causally related]", "setting": "450 mg BID (N=28)", "result": "5 [5]"}, {"measurement": "Bilirubin increase, grade 3, number (total)", "setting": "450 mg BID (N=28)", "result": "1 [1]"}, {"measurement": "Bilirubin increase, grade 3, number [causally related]", "setting": "450 mg BID (N=28)", "result": "1 [1]"}, {"measurement": "Bilirubin increase, grade 4, number", "setting": "450 mg BID (N=28)", "result": 0}, {"measurement": "Constipation, any grade, number [causally related]", "setting": "450 mg BID (N=28)", "result": 12}, {"measurement": "Constipation, any grade, percent (total)", "setting": "450 mg BID (N=28)", "result": 57.1, "unit": "%"}, {"measurement": "Constipation, any grade, percent [causally related]", "setting": "450 mg BID (N=28)", "result": 42.9, "unit": "%"}, {"measurement": "Constipation, grade 1–2, number (total)", "setting": "450 mg BID (N=28)", "result": 16}, {"measurement": "Constipation, grade 1–2, number [causally related]", "setting": "450 mg BID (N=28)", "result": 12}, {"measurement": "Constipation, grade 3, number", "setting": "450 mg BID (N=28)", "result": 0}, {"measurement": "Constipation, grade 4, number", "setting": "450 mg BID (N=28)", "result": 0}, {"measurement": "Creatine phosphokinase increase, any grade, number (total)", "setting": "450 mg BID (N=28)", "result": "13 [13]"}, {"measurement": "Creatine phosphokinase increase, any grade, number [causally related]", "setting": "450 mg BID (N=28)", "result": "13 [13]"}, {"measurement": "Creatine phosphokinase increase, any grade, percent", "setting": "450 mg BID (N=28)", "result": 46.4, "unit": "%"}, {"measurement": "Creatine phosphokinase increase, grade 1–2, number (total)", "setting": "450 mg BID (N=28)", "result": "12 [12]"}, {"measurement": "Creatine phosphokinase increase, grade 1–2, number [causally related]", "setting": "450 mg BID (N=28)", "result": "12 [12]"}, {"measurement": "Creatine phosphokinase increase, grade 3, number (total)", "setting": "450 mg BID (N=28)", "result": "1 [1]"}, {"measurement": "Creatine phosphokinase increase, grade 3, number [causally related]", "setting": "450 mg BID (N=28)", "result": "1 [1]"}, {"measurement": "Creatine phosphokinase increase, grade 4, number", "setting": "450 mg BID (N=28)", "result": 0}, {"measurement": "Creatinine increase, any grade, number (total)", "setting": "450 mg BID (N=28)", "result": "8 [8]"}, {"measurement": "Creatinine increase, any grade, number [causally related]", "setting": "450 mg BID (N=28)", "result": "8 [8]"}, {"measurement": "Creatinine increase, any grade, percent", "setting": "450 mg BID (N=28)", "result": 28.6, "unit": "%"}, {"measurement": "Creatinine increase, grade 1–2, number (total)", "setting": "450 mg BID (N=28)", "result": "8 [8]"}, {"measurement": "Creatinine increase, grade 1–2, number [causally related]", "setting": "450 mg BID (N=28)", "result": "8 [8]"}, {"measurement": "Creatinine increase, grade 3, number", "setting": "450 mg BID (N=28)", "result": 0}, {"measurement": "Creatinine increase, grade 4, number", "setting": "450 mg BID (N=28)", "result": 0}, {"measurement": "Diarrhea, any grade, number (total)", "setting": "450 mg BID (N=28)", "result": 3}, {"measurement": "Diarrhea, any grade, number [causally related]", "setting": "450 mg BID (N=28)", "result": 2}, {"measurement": "Diarrhea, any grade, percent (total)", "setting": "450 mg BID (N=28)", "result": 10.7, "unit": "%"}, {"measurement": "Diarrhea, any grade, percent [causally related]", "setting": "450 mg BID (N=28)", "result": 7.1, "unit": "%"}, {"measurement": "Diarrhea, grade 1–2, number (total)", "setting": "450 mg BID (N=28)", "result": "2 [2]"}, {"measurement": "Diarrhea, grade 1–2, number [causally related]", "setting": "450 mg BID (N=28)", "result": "2 [2]"}, {"measurement": "Diarrhea, grade 3, number (total)", "setting": "450 mg BID (N=28)", "result": 1}, {"measurement": "Diarrhea, grade 3, number [causally related]", "setting": "450 mg BID (N=28)", "result": 0}, {"measurement": "Diarrhea, grade 4, number", "setting": "450 mg BID (N=28)", "result": 0}, {"measurement": "Hyponatraemia, any grade, number (total)", "setting": "450 mg BID (N=28)", "result": "1 [1]"}, {"measurement": "Hyponatraemia, any grade, number [causally related]", "setting": "450 mg BID (N=28)", "result": "1 [1]"}, {"measurement": "Hyponatraemia, any grade, percent", "setting": "450 mg BID (N=28)", "result": 3.6, "unit": "%"}, {"measurement": "Hyponatraemia, grade 1–2, number", "setting": "450 mg BID (N=28)", "result": 0}, {"measurement": "Hyponatraemia, grade 3, number (total)", "setting": "450 mg BID (N=28)", "result": "1 [1]"}, {"measurement": "Hyponatraemia, grade 3, number [causally related]", "setting": "450 mg BID (N=28)", "result": "1 [1]"}, {"measurement": "Hyponatraemia, grade 4, number", "setting": "450 mg BID (N=28)", "result": 0}, {"measurement": "Neutropenia, any grade, number (total)", "setting": "450 mg BID (N=28)", "result": "1 [1]"}, {"measurement": "Neutropenia, any grade, number [causally related]", "setting": "450 mg BID (N=28)", "result": "1 [1]"}, {"measurement": "Neutropenia, any grade, percent", "setting": "450 mg BID (N=28)", "result": 3.6, "unit": "%"}, {"measurement": "Neutropenia, grade 1–2, number", "setting": "450 mg BID (N=28)", "result": 0}, {"measurement": "Neutropenia, grade 3, number (total)", "setting": "450 mg BID (N=28)", "result": "1 [1]"}, {"measurement": "Neutropenia, grade 3, number [causally related]", "setting": "450 mg BID (N=28)", "result": "1 [1]"}, {"measurement": "Neutropenia, grade 4, number", "setting": "450 mg BID (N=28)", "result": 0}, {"measurement": "Pneumonitis, any grade, percent (total)", "setting": "450 mg BID (N=28)", "result": 3.6, "unit": "%"}, {"measurement": "Pneumonitis, any grade, percent [causally related]", "setting": "450 mg BID (N=28)", "result": 0.0, "unit": "%"}, {"measurement": "Pneumonitis, grade 1–2, number", "setting": "450 mg BID (N=28)", "result": 0}, {"measurement": "Pneumonitis, grade 3, number (total)", "setting": "450 mg BID (N=28)", "result": "1 [1]"}, {"measurement": "Pneumonitis, grade 3, number [causally related]", "setting": "450 mg BID (N=28)", "result": "1 [1]"}, {"measurement": "Pneumonitis, grade 4, number", "setting": "450 mg BID (N=28)", "result": 0}, {"measurement": "Constipation, any grade, number (total)", "setting": "450 mg BID (N=28; phase 1 N=3, phase 2 N=25)", "result": 16}, {"measurement": "dose reduction due to toxicity", "setting": "450 mg BID, 28 patients", "result": "no patients required a dose reduction"}, {"measurement": "patients whose treatment was discontinued due to pneumonitis", "setting": "450 mg BID, out of 28 patients", "result": 1}, {"measurement": "Alkaline phosphatase increase, any grade, number (total)", "setting": "600 mg BID (N=6)", "result": "2 [2]"}, {"measurement": "Alkaline phosphatase increase, any grade, number [causally related]", "setting": "600 mg BID (N=6)", "result": "2 [2]"}, {"measurement": "Alkaline phosphatase increase, any grade, percent", "setting": "600 mg BID (N=6)", "result": 33.3, "unit": "%"}, {"measurement": "Alkaline phosphatase increase, grade 1–2, number (total)", "setting": "600 mg BID (N=6)", "result": "1[1]"}, {"measurement": "Alkaline phosphatase increase, grade 1–2, number [causally related]", "setting": "600 mg BID (N=6)", "result": "1[1]"}, {"measurement": "Alkaline phosphatase increase, grade 3, number (total)", "setting": "600 mg BID (N=6)", "result": "1[1]"}, {"measurement": "Alkaline phosphatase increase, grade 3, number [causally related]", "setting": "600 mg BID (N=6)", "result": "1[1]"}, {"measurement": "Alkaline phosphatase increase, grade 4, number", "setting": "600 mg BID (N=6)", "result": 0}, {"measurement": "Cholangitis, any grade, number (total)", "setting": "600 mg BID (N=6)", "result": "1 [1]"}, {"measurement": "Cholangitis, any grade, number [causally related]", "setting": "600 mg BID (N=6)", "result": "1 [1]"}, {"measurement": "Cholangitis, any grade, percent", "setting": "600 mg BID (N=6)", "result": 16.7, "unit": "%"}, {"measurement": "Cholangitis, grade 1–2, number", "setting": "600 mg BID (N=6)", "result": 0}, {"measurement": "Cholangitis, grade 3, number (total)", "setting": "600 mg BID (N=6)", "result": "1 [1]"}, {"measurement": "Cholangitis, grade 3, number [causally related]", "setting": "600 mg BID (N=6)", "result": "1 [1]"}, {"measurement": "Cholangitis, grade 4, number", "setting": "600 mg BID (N=6)", "result": 0}, {"measurement": "Constipation, any grade, number (total)", "setting": "600 mg BID (N=6)", "result": "4 [4]"}]}
